Measurements as given in ChEMBL document CHEMBL3232963, “Discovery of a potent and selective α3β4 nicotinic acetylcholine receptor antagonist from an α-conotoxin synthetic combinatorial library” (J Med Chem, 2014).
Calls of active or inactive are those of the source. The calls are words filed in the database; no cut-off is given here. Numbered stars: 1 amine (or outer) side, 2 acyl side, 3 side chain; on linkers, the order of the positions; unused ones are H or OH. Bridge positions count the residues as written; N and C are the ends. Square brackets hold non-standard residues; d marks the D form. Peptide text beside a SMILES is read from it. X1 = O=C([C@H](CC1C=Nc2ccccc21)N[*:1])[*:2]; Nle = CCCC[C@H](N)C(=O)O; Nva = CCC[C@H](N)C(=O)O; Abu = CC[C@H](N)C(=O)O

Key:
Assay type in all cases: cell-based
[1] = biological target: T1, Neuronal acetylcholine receptor; alpha3/beta4 (Rattus norvegicus, UniProt P04757+P12392); assay: Antagonist activity at rat alpha3beta4 nAChR expressed in HEK293 cells assessed as inhibition of epibatadine-induced effect after 30 mins by fluorescent membrane potential assay
T1 sequence (P04757 whole entry): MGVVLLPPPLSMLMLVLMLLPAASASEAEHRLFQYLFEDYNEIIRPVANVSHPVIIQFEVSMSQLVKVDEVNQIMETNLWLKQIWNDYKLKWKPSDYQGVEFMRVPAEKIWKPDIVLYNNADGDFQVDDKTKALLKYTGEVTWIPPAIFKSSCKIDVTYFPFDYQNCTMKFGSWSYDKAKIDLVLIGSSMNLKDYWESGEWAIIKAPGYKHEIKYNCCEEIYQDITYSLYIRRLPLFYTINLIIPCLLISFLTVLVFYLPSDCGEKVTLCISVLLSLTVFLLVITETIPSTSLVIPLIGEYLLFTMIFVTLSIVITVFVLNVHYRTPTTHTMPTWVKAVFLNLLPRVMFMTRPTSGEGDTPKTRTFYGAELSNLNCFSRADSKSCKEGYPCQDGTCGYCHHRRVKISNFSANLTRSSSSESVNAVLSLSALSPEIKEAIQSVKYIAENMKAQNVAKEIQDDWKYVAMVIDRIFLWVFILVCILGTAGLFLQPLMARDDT
T1 sequence (P12392 whole entry): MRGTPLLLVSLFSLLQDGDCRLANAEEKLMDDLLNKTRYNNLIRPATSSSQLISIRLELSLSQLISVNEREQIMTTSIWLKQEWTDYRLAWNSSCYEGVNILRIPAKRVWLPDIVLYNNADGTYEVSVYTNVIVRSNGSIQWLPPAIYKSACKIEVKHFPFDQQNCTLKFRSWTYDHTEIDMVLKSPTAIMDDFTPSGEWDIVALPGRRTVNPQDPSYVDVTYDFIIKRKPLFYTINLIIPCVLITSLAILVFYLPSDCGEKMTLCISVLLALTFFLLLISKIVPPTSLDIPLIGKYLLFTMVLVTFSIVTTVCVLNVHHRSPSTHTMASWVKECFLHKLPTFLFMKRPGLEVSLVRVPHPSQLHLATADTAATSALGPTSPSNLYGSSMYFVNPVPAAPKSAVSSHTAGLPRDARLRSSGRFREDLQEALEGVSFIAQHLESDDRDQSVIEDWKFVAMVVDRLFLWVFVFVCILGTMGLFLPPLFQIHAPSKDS
Method in brief: (§1)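 Stably transfected HEK293 lines (KXα3β4R2, KXα3β2R2, KXα4β2R2; rat subunits) grown in DMEM/10% FBS with G-418, plated 24 h before assay. Cells washed with HBSS, peptide added, then membrane potential blue dye, 30 min at 37 °C. Fluorescence (ex 565/em 530 nm) read up to 60 s after epibatidine to 0.1 μM. IC50 from maximal responses across concentrations; n = 4.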

[2] = biological target: Neuronal acetylcholine receptor; alpha3/beta4 (Rattus norvegicus) (UniProt P04757+P12392); assay: Antagonist activity at rat alpha3beta4 nAChR expressed in HEK293 cells assessed as inhibition of epibatadine-induced effect at 10 uM after 30 mins by fluorescent membrane potential assay relative to mecamylamine
Method in brief: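 Rat α3β4 nAChR stably expressed in HEK293 cells; crude, SPE-desalted individual peptides tested at 10 μM in HBSS with membrane potential blue dye, 30 min at 37 °C. Fluorescence change read after epibatidine (0.1 μM). Percent inhibition set against 10 μM mecamylamine taken as 100%.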

[3] = biological target: Neuronal acetylcholine receptor; alpha4/beta2 (Rattus norvegicus, UniProt P09483+P12390); assay: Antagonist activity at rat alpha4beta2 nAChR expressed in HEK293 cells assessed as inhibition of epibatadine-induced effect after 30 mins by fluorescent membrane potential assay; method in brief: as §1
Chain of Neuronal acetylcholine receptor; alpha4/beta2 (P09483 whole entry): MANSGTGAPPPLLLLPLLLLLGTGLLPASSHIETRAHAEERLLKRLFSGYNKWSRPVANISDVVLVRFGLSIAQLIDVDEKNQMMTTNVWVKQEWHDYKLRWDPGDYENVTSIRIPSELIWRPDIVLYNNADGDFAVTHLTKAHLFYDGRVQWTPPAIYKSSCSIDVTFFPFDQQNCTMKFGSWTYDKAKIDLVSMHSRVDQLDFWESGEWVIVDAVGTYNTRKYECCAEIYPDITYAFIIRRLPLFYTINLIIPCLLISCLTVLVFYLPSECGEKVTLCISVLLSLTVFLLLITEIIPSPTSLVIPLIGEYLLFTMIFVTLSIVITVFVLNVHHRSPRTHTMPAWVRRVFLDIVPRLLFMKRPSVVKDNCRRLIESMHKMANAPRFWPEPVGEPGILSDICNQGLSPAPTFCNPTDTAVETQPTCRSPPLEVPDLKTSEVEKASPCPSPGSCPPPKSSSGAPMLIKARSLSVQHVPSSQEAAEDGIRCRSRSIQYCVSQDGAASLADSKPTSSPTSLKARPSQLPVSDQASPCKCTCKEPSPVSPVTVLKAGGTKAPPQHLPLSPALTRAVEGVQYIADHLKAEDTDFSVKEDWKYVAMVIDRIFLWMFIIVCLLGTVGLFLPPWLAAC
Chain of Neuronal acetylcholine receptor; alpha4/beta2 (P12390 whole entry): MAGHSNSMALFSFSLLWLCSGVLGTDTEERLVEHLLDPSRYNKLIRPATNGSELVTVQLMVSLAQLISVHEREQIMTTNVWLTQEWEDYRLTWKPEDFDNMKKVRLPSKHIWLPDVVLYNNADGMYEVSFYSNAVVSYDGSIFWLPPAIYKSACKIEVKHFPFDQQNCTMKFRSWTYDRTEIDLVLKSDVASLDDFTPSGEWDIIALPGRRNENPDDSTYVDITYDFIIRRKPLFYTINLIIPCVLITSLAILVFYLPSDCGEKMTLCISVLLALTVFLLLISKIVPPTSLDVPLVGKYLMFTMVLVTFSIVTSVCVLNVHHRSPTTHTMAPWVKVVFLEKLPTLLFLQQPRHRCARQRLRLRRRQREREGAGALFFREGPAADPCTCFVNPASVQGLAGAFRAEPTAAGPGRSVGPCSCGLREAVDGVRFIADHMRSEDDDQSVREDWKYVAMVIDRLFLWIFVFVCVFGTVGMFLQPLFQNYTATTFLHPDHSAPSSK

[4] = biological target: Neuronal acetylcholine receptor; alpha3/beta2 (Rattus norvegicus, UniProt P04757+P12390); assay: Antagonist activity at rat alpha3beta2 nAChR expressed in HEK293 cells assessed as inhibition of epibatadine-induced effect after 30 mins by fluorescent membrane potential assay; method in brief: as §1
Chain of Neuronal acetylcholine receptor; alpha3/beta2 (P04757 whole entry): as the sequence (P04757 whole entry) above
Chain of Neuronal acetylcholine receptor; alpha3/beta2 (P12390 whole entry): as the sequence (P12390 whole entry) above

[5] = biological target: T1, Neuronal acetylcholine receptor; alpha3/beta4; assay: Displacement of [3H]epibatadine from rat alpha3beta4 nAChR expressed in HEK293 cells after 2 hrs by betaplate counting analysis
Method in brief: (§2)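 Membranes from HEK293 cells stably expressing α3β4 or α4β2 nAChR, homogenised in 50 mM Tris pH 7.4 and washed by centrifugation. Incubated 2 h at room temperature with peptide and 0.31 nM [3H]epibatidine; filtered on PEI-soaked glass fibre, counted. Nonspecific binding with 0.1 μM unlabeled epibatidine. Ki by Cheng–Prusoff from IC50.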

[6] = biological target: Neuronal acetylcholine receptor subunit alpha-7 (Homo sapiens) (UniProt P36544); assay: Inhibition of alpha7 nAChR (unknown origin) expressed in Xenopus laevis oocytes assessed as inhibition of acetylcholine-evoked current at 10 uM by voltage clamp technique
Chain of Neuronal acetylcholine receptor subunit alpha-7 (Homo sapiens) (P36544 whole entry): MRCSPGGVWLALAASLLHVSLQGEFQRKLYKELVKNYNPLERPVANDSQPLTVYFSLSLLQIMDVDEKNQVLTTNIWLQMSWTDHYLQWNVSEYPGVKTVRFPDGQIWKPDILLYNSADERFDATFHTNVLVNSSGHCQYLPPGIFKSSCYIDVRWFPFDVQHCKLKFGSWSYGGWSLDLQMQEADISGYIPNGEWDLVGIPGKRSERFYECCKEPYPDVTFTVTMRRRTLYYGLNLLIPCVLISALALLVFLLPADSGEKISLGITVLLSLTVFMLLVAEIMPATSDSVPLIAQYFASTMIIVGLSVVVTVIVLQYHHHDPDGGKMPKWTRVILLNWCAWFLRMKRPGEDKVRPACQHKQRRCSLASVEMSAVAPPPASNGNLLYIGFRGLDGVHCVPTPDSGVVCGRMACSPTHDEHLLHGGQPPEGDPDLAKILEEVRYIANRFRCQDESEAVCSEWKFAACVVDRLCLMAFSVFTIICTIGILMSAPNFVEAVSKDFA

[7] = biological target: Neuronal acetylcholine receptor; alpha4/beta2 (Rattus norvegicus) (UniProt P09483+P12390); assay: Displacement of [3H]epibatadine from rat alpha4beta2 nAChR expressed in HEK293 cells up to 10 uM after 2 hrs by betaplate counting analysis; method in brief: as §2
Homo sapiens = species: Homo sapiens; assay: Selectivity for alpha3beta4 nAChR (unknown origin) expressed in Xenopus laevis oocytes over alpha3beta2 nAChR (unknown origin) expressed in Xenopus laevis oocytes
[8] = biological target: T2, Neuronal acetylcholine receptor; alpha3/beta4 (Homo sapiens, UniProt P30926+P32297); assay: Inhibition of alpha3beta4 nAChR (unknown origin) expressed in Xenopus laevis oocytes assessed as inhibition of acetylcholine-evoked current at 10 uM by voltage clamp technique
[9] = biological target: T2, Neuronal acetylcholine receptor; alpha3/beta4; assay: Inhibition of alpha3beta4 nAChR (unknown origin) expressed in Xenopus laevis oocytes assessed as inhibition of acetylcholine-evoked current by voltage clamp technique
Method in brief: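 Oocytes expressing α3 chimera/β4 nAChR, voltage-clamped at ~22 °C. Concentrations below 1 μM perfused, with 1 s ACh pulses every 1 min; 1 μM and above given as a 5 min static bath. Lowest concentration tested 10 nM. IC50 from a concentration–response curve with top and bottom fixed at 100 and 0; n = 3–5 oocytes per concentration.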

[10] = biological target: Neuronal acetylcholine receptor; alpha3/beta2 (Homo sapiens) (UniProt P17787+P32297); assay: Inhibition of alpha3beta2 nAChR (unknown origin) expressed in Xenopus laevis oocytes assessed as inhibition of acetylcholine-evoked current up to 10 uM by voltage clamp technique

CCCC[C@@H]1NC(=O)[C@H](CC)NC(=O)[C@H](Cc2ccccc2)NC(=O)[C@@H]2CSSC[C@H](NC(=O)CN)C(=O)N[C@@H](CSSC[C@@H](C(=O)O)NC(=O)[C@H](Cc3ccc(O)cc3)NC1=O)C(=O)N[C@@H](CO)C(=O)N[C@@H](Cc1cnc[nH]1)C(=O)N1CCC[C@H]1C(=O)N[C@@H](CC)C(=O)N2 (H-GCCSHP[Abu]CF[Abu][Nle]YC-OH; disulfide 2-8, 3-13)
IC50 [1]: 307 nM
inhibition [2]: 110%
IC50 [3]: > 10000 nM
IC50 [4]: > 10000 nM

CCCC[C@@H]1NC(=O)[C@H](CO)NC(=O)[C@@H]2CSSC[C@@H](C(=O)O)NC(=O)[C@H](Cc3ccc(O)cc3)NC(=O)[C@H](CCC)NC(=O)[C@H](CC)NC(=O)[C@H](Cc3ccccc3)NC(=O)[C@H](CSSC[C@H](NC(=O)CN)C(=O)N2)NC(=O)[C@H](CC)NC(=O)[C@@H]2CCCN2C1=O (H-GCCS[Nle]P[Abu]CF[Abu][Nva]YC-OH; disulfide 2-8, 3-13)
IC50 [1]: 320 nM
inhibition [2]: 104%
IC50 [3]: > 10000 nM
Ki [5]: 980 nM
IC50 [4]: > 10000 nM
inhibition [6]: inactive
Activity [7]: inactive

CCCC[C@@H]1NC(=O)[C@H](CC)NC(=O)[C@H](Cc2ccccc2)NC(=O)[C@@H]2CSSC[C@H](NC(=O)CN)C(=O)N[C@@H](CSSC[C@@H](C(=O)O)NC(=O)[C@H](Cc3ccc(O)cc3)NC1=O)C(=O)N[C@@H](CO)C(=O)N[C@@H](CCCC)C(=O)N1CCC[C@H]1C(=O)N[C@@H](CC)C(=O)N2 (H-GCCS[Nle]P[Abu]CF[Abu][Nle]YC-OH; disulfide 2-8, 3-13)
IC50 [1]: 310 nM
inhibition [2]: 106%
IC50 [3]: > 10000 nM
IC50 [4]: > 10000 nM

CCCC[C@@H]1NC(=O)[C@H](CC)NC(=O)[C@H](Cc2ccccc2)NC(=O)[C@@H]2CSSC[C@H](NC(=O)CN)C(=O)N[C@@H](CSSC[C@@H](C(=O)O)NC(=O)[C@H](Cc3ccc(O)cc3)NC1=O)C(=O)N[C@@H](CO)C(=O)N[C@@H](Cc1cnc[nH]1)C(=O)N1CCC[C@H]1C(=O)N1CCC[C@H]1C(=O)N2 (H-GCCSHPPCF[Abu][Nle]YC-OH; disulfide 2-8, 3-13)
IC50 [1]: 469 nM
inhibition [2]: 106%
IC50 [3]: > 10000 nM
IC50 [4]: > 10000 nM

CCCC[C@@H]1NC(=O)[C@H](CO)NC(=O)[C@@H]2CSSC[C@@H](C(=O)O)NC(=O)[C@H](Cc3ccc(O)cc3)NC(=O)[C@H](CCC)NC(=O)[C@H](CC)NC(=O)[C@H](Cc3ccccc3)NC(=O)[C@H](CSSC[C@H](NC(=O)CN)C(=O)N2)NC(=O)[C@@H]2CCCN2C(=O)[C@@H]2CCCN2C1=O (H-GCCS[Nle]PPCF[Abu][Nva]YC-OH; disulfide 2-8, 3-13)
IC50 [1]: 345 nM
inhibition [2]: 96.4%
IC50 [3]: > 10000 nM
Ki [5]: 1110 nM
IC50 [4]: > 10000 nM
inhibition [6]: inactive
Activity [7]: inactive

CCCC[C@@H]1NC(=O)[C@H](CC)NC(=O)[C@H](Cc2ccccc2)NC(=O)[C@@H]2CSSC[C@H](NC(=O)CN)C(=O)N[C@@H](CSSC[C@@H](C(=O)O)NC(=O)[C@H](Cc3ccc(O)cc3)NC1=O)C(=O)N[C@@H](CO)C(=O)N[C@@H](CCCC)C(=O)N1CCC[C@H]1C(=O)N1CCC[C@H]1C(=O)N2 (H-GCCS[Nle]PPCF[Abu][Nle]YC-OH; disulfide 2-8, 3-13)
IC50 [1]: 397 nM
inhibition [2]: 107%
IC50 [3]: > 10000 nM
IC50 [4]: > 10000 nM

CCC[C@@H]1NC(=O)[C@H](CC)NC(=O)[C@H]([C@H](C)CC)NC(=O)[C@@H]2CSSC[C@H](NC(=O)CN)C(=O)N[C@@H](CSSC[C@@H](C(=O)O)NC(=O)[C@H](Cc3ccc(O)cc3)NC1=O)C(=O)N[C@@H](CO)C(=O)N[C@@H](Cc1cnc[nH]1)C(=O)N1CCC[C@H]1C(=O)N[C@@H](CC)C(=O)N2
IC50 [1]: 1930 nM
inhibition [2]: 84.5%
IC50 [3]: > 10000 nM
IC50 [4]: > 10000 nM

CCC[C@@H]1NC(=O)[C@H](CC)NC(=O)[C@H](Cc2ccccc2)NC(=O)[C@@H]2CSSC[C@H](NC(=O)CN)C(=O)N[C@@H](CSSC[C@@H](C(=O)O)NC(=O)[C@H](Cc3ccc(O)cc3)NC1=O)C(=O)N[C@@H](CO)C(=O)N[C@@H](Cc1cnc[nH]1)C(=O)N1CCC[C@H]1C(=O)N[C@@H](CC)C(=O)N2 (H-GCCSHP[Abu]CF[Abu][Nva]YC-OH; disulfide 2-8, 3-13)
Selectivity ratio (Homo sapiens): > 1000
IC50 [1]: 183 nM
inhibition [2]: 109%
inhibition [8]: 75%
IC50 [3]: > 10000 nM
inhibition [9]: Dose-dependent effect
Ki [5]: 270 nM
IC50 [4]: > 10000 nM
inhibition [6]: inactive
inhibition [10]: inactive
Activity [7]: inactive

CCC[C@@H]1NC(=O)[C@H](CC)NC(=O)[C@H](Cc2ccccc2)NC(=O)[C@@H]2CSSC[C@H](NC(=O)CN)C(=O)N[C@@H](CSSC[C@@H](C(=O)O)NC(=O)[C@H](Cc3ccc(O)cc3)NC1=O)C(=O)N[C@@H](CO)C(=O)N[C@@H](Cc1cnc[nH]1)C(=O)N1CCC[C@H]1C(=O)N1CCC[C@H]1C(=O)N2 (H-GCCSHPPCF[Abu][Nva]YC-OH; disulfide 2-8, 3-13)
IC50 [1]: 298 nM
inhibition [2]: 92.6%
IC50 [3]: > 10000 nM
Ki [5]: 794 nM
IC50 [4]: > 10000 nM
inhibition [6]: 49.8%
Activity [7]: inactive

CCCC[C@@H]1NC(=O)[C@H](CC)NC(=O)[C@H]([C@H](C)CC)NC(=O)[C@@H]2CSSC[C@H](NC(=O)CN)C(=O)N[C@@H](CSSC[C@@H](C(=O)O)NC(=O)[C@H](Cc3ccc(O)cc3)NC1=O)C(=O)N[C@@H](CO)C(=O)N[C@@H](Cc1cnc[nH]1)C(=O)N1CCC[C@H]1C(=O)N[C@@H](CC)C(=O)N2
IC50 [1]: 463 nM
inhibition [2]: 110%
IC50 [3]: > 10000 nM
IC50 [4]: > 10000 nM

CCCC[C@@H]1NC(=O)[C@H](Cc2c[nH]c3ccccc23)NC(=O)[C@H](Cc2ccccc2)NC(=O)[C@@H]2CSSC[C@H](NC(=O)CN)C(=O)N[C@@H](CSSC[C@@H](C(=O)O)NC(=O)[C@H](Cc3ccc(O)cc3)NC1=O)C(=O)N[C@@H](CO)C(=O)N[C@@H](Cc1cnc[nH]1)C(=O)N1CCC[C@H]1C(=O)N[C@@H](CC)C(=O)N2 (H-GCCSHP[Abu]CFW[Nle]YC-OH; disulfide 2-8, 3-13)
IC50 [1]: 1730 nM
inhibition [2]: 101%
IC50 [3]: > 10000 nM
IC50 [4]: > 10000 nM

CCCC[C@@H]1NC(=O)[C@H](CC2C=Nc3ccccc32)NC(=O)[C@H](Cc2ccccc2)NC(=O)[C@@H]2CSSC[C@H](NC(=O)CN)C(=O)N[C@@H](CSSC[C@@H](C(=O)O)NC(=O)[C@@H]3CCCN3C1=O)C(=O)N[C@@H](CO)C(=O)N[C@@H](Cc1cnc[nH]1)C(=O)N1CCC[C@H]1C(=O)N[C@@H](CC)C(=O)N2 (stereo partly drawn) (H-GCCSHP[Abu]CF[X1][Nle]PC-OH; disulfide 2-8, 3-13)
inhibition [2]: 22.3%

CCCC[C@@H]1NC(=O)[C@H](CO)NC(=O)[C@@H]2CSSC[C@@H](C(=O)O)NC(=O)[C@@H]3CCCN3C(=O)[C@H](CCC)NC(=O)[C@H](Cc3c[nH]c4ccccc34)NC(=O)[C@H](Cc3ccccc3)NC(=O)[C@H](CSSC[C@H](NC(=O)CN)C(=O)N2)NC(=O)[C@@H]2CCCN2C(=O)[C@@H]2CCCN2C1=O (H-GCCS[Nle]PPCFW[Nva]PC-OH; disulfide 2-8, 3-13)
inhibition [2]: 37.1%

CCCC[C@@H]1NC(=O)[C@H](CC)NC(=O)[C@H]([C@H](C)CC)NC(=O)[C@@H]2CSSC[C@H](NC(=O)CN)C(=O)N[C@@H](CSSC[C@@H](C(=O)O)NC(=O)[C@@H]3CCCN3C1=O)C(=O)N[C@@H](CO)C(=O)N[C@@H](CCCC)C(=O)N1CCC[C@H]1C(=O)N1CCC[C@H]1C(=O)N2
inhibition [2]: 31.3%
